Laboratory results as given in ChEMBL document CHEMBL1124461, “Aromatic dienoyl tetramic acids. Novel antibacterial agents with activity against anaerobes and staphylococci” (J Med Chem, 1989).
In brackets after ≈: the same amount, converted by molar mass.

Key:
Bacteroides fragilis = assay: Minimum inhibitory concentration against Bacteroides fragilis ATCC 25285; assay type: functional
How it was run: (§1)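 Anaerobic MICs by 2-fold dilution in Wilkens-Chalgren broth, reported in micrograms/milliliter.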

[1] = system: Bacteroides thetaiotaomicron; assay: Minimum inhibitory concentration against Bacteroides thetaiotaomicron ATCC 29741; assay type: functional; how it was run: as §1
Clostridioides difficile = assay: Minimum inhibitory concentration against Clostridium difficile ATCC 9689; assay type: functional; how it was run: as §1
Clostridium perfringens = assay: Minimum inhibitory concentration against Clostridium perfringens ATCC 13124; assay type: functional
How it was run: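 Anaerobic MIC by 2-fold dilution in Wilkens-Chalgren broth; values in µg/mL.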

Escherichia coli [2] = assay: Minimum inhibitory concentration (MIC) against the cell line Escherichia coli H560; assay type: functional
How it was run: (§2)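 Aerobic MICs by 2-fold dilution on brain–heart infusion agar, reported in micrograms/milliliter.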

Escherichia coli [3] = assay: Minimum inhibitory concentration (MIC) against the cell line Escherichia coli juhl; assay type: functional; how it was run: as §2
Micrococcus luteus = assay: Minimum inhibitory concentration (MIC) against the cell line Micrococcus luteus ATCC 4698; assay type: functional; how it was run: as §2
Pseudomonas aeruginosa = assay: Minimum inhibitory concentration (MIC) against the cell line Pseudomonas aeruginosa A5007; assay type: functional; how it was run: as §2
[4] = molecular target: DNA-directed RNA polymerase subunit beta (Escherichia coli K-12) (UniProt P0A8V2); assay: Percent inhibition at a concentration of 100 ug/mL of RNA polymerase isolated from Escherichia coli K12 (Sigma)
Chain of DNA-directed RNA polymerase subunit beta (Escherichia coli K-12) (P0A8V2 whole entry, looked up): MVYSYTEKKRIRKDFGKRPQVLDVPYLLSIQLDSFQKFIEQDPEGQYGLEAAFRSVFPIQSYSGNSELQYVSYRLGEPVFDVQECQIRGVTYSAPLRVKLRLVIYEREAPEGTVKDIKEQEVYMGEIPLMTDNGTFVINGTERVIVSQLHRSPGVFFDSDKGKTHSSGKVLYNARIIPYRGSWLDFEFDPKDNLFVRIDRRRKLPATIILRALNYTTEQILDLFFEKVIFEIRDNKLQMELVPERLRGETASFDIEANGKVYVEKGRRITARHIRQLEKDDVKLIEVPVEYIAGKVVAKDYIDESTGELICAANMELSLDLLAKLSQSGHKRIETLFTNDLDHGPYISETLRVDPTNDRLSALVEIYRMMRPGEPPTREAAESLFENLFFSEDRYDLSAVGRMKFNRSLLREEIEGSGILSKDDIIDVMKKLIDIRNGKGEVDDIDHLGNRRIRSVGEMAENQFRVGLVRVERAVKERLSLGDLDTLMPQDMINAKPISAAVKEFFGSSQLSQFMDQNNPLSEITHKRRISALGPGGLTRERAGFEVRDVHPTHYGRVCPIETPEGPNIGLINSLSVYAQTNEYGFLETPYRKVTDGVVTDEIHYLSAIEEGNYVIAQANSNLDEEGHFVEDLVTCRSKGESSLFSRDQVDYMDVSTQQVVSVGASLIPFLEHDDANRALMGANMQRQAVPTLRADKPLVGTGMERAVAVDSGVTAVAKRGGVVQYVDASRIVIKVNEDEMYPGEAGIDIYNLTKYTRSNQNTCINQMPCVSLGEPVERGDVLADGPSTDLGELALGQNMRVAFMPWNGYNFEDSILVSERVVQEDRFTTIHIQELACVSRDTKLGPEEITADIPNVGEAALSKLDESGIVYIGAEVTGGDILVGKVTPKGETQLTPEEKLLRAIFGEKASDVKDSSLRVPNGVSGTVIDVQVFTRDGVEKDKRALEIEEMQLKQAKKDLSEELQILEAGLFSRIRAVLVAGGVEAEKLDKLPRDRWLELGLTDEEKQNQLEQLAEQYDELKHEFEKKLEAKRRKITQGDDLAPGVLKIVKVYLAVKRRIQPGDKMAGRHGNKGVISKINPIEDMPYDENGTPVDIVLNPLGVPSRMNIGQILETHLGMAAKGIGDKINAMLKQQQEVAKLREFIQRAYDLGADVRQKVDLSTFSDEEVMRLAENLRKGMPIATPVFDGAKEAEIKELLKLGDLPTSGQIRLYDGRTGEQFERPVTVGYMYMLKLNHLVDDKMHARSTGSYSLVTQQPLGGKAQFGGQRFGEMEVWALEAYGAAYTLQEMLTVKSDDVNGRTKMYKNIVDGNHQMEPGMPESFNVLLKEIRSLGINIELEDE

Streptococcus equinus = assay: Minimum inhibitory concentration (MIC) against the cell line Streptococcus bovis A5169; assay type: functional; how it was run: as §2
Staphylococcus aureus [5] = assay: Minimum inhibitory concentration (MIC) against the cell line Staphylococcus aureus A5177; assay type: functional; how it was run: as §2
Staphylococcus aureus [6] = assay: Minimum inhibitory concentration (MIC) against the cell line Staphylococcus aureus ATCC 6538P; assay type: functional; how it was run: as §2
Staphylococcus aureus [7] = assay: Minimum inhibitory concentration (MIC) against the cell line Staphylococcus aureus CMX 686B; assay type: functional; how it was run: as §2
Staphylococcus aureus [8] = assay: Minimum inhibitory concentration (MIC) against the cell line Staphylococcus aureus 45; assay type: functional; how it was run: as §2
Streptococcus pyogenes = assay: Minimum inhibitory concentration (MIC) against the cell line Streptococcus pyogenes EES61; assay type: functional; how it was run: as §2
[9] = system: Staphylococcus epidermidis; assay: Minimum inhibitory concentration (MIC) against the strain Staphylococcus epidermidis 3519

| Compound | MIC (Bacteroides fragilis) [µg/mL] | MIC [1] [µg/mL] | MIC (Clostridioides difficile) [µg/mL] | MIC (Clostridium perfringens) [µg/mL] | also measured |
| --- | --- | --- | --- | --- | --- |
| CN1CC(O)=C(C(=O)/C=C/C(Cl)=C/c2ccccc2)C1=O | 16 (≈ 52.7 µM) | 16 (≈ 52.7 µM) | 8 (≈ 26.3 µM) | 8 (≈ 26.3 µM) |  |
| COCCOCc1ccc2ccccc2c1/C=C(C)/C=C/C(O)=C1\C(=O)CN(C)C1=O | 125 (≈ 297 µM) | 250 (≈ 593 µM) | 8 (≈ 19 µM) | 125 (≈ 297 µM) |  |
| CC(/C=C/C(=O)C1=C(O)CN(C)C1=O)=C\c1ccc(-c2ccccc2)cc1 | 8 (≈ 22.3 µM) | 125 (≈ 348 µM) | ≤ 0.5 | 31 (≈ 86.2 µM) |  |
| CCCCCCCCCCC/C=C(C)/C=C/C(O)=C1\C(=O)CN(C)C1=O | 125 (≈ 346 µM) | 125 (≈ 346 µM) | 4 (≈ 11.1 µM) | 31 (≈ 85.7 µM) |  |
| CC(/C=C/C(O)=C1\C(=O)CNC1=O)=C\c1ccc2ccccc2c1 | ≤ 0.5 | ≤ 0.5 | ≤ 0.5 | ≤ 0.5 | MIC (Escherichia coli [2]): > 100 µg/mL; MIC (Escherichia coli [3]): > 100 µg/mL; MIC (Micrococcus luteus): 6.2 µg/mL (≈ 19.4 µM); MIC (Pseudomonas aeruginosa): 100 µg/mL (≈ 313 µM); inhibition [4]: 13.1%; MIC (Streptococcus equinus): 12.5 µg/mL (≈ 39.1 µM); MIC (Staphylococcus aureus [5]): 1.56 µg/mL (≈ 4.88 µM); MIC (Staphylococcus aureus [6]): 0.78 µg/mL (≈ 2.44 µM); MIC (Staphylococcus aureus [7]): 0.78 µg/mL (≈ 2.44 µM); MIC (Staphylococcus aureus [8]): 0.78 µg/mL (≈ 2.44 µM); MIC (Streptococcus pyogenes): 12.5 µg/mL (≈ 39.1 µM); MIC [9]: 3.1 µg/mL (≈ 9.71 µM) |
| CC(/C=C/C(=O)C1=C(O)CN(C)C1=O)=C\c1ccccc1 | 4 (≈ 14.1 µM) | 8 (≈ 28.2 µM) | 4 (≈ 14.1 µM) | 8 (≈ 28.2 µM) |  |
| O=C(/C=C/C(Br)=C/c1ccccc1)C1=C(O)CNC1=O | 8 (≈ 23.9 µM) | 8 (≈ 23.9 µM) | 8 (≈ 23.9 µM) | 31 (≈ 92.8 µM) | inhibition [4]: 7.3% |
| CC(/C=C/C(=O)C1=C(O)CN(C)C1=O)=C\c1cnc2ccccc2c1 | 2 (≈ 5.98 µM) | 4 (≈ 12 µM) | 2 (≈ 5.98 µM) | 2 (≈ 5.98 µM) |  |
| CC(/C=C/C(=O)C1=C(O)CN(C)C1=O)=C\c1cccc2ccccc12 | < 0.5 | 2 (≈ 6 µM) | < 0.5 | < 0.5 | MIC (Escherichia coli [2]): > 100 µg/mL; MIC (Escherichia coli [3]): > 100 µg/mL; MIC (Micrococcus luteus): 6.2 µg/mL (≈ 18.6 µM); MIC (Pseudomonas aeruginosa): > 100 µg/mL; MIC (Streptococcus equinus): 50 µg/mL (≈ 150 µM); MIC (Staphylococcus aureus [5]): 3.1 µg/mL (≈ 9.3 µM); MIC (Staphylococcus aureus [6]): 3.1 µg/mL (≈ 9.3 µM); MIC (Staphylococcus aureus [7]): 3.1 µg/mL (≈ 9.3 µM); MIC (Staphylococcus aureus [8]): 3.1 µg/mL (≈ 9.3 µM); MIC (Streptococcus pyogenes): 12.5 µg/mL (≈ 37.5 µM); MIC [9]: 3.1 µg/mL (≈ 9.3 µM) |
| CC(/C=C/C(=O)C1=C(O)CN(C)C1=O)=C\c1c(O)ccc2ccccc12 | 31 (≈ 88.7 µM) | 31 (≈ 88.7 µM) | 16 (≈ 45.8 µM) | 16 (≈ 45.8 µM) |  |
| CC(/C=C/C(=O)C1=C(O)CN(C)C1=O)=C\C1CCCCO1 (stereo unspecified) | 125 (≈ 429 µM) | 125 (≈ 429 µM) | 125 (≈ 429 µM) | 125 (≈ 429 µM) |  |
| CC(/C=C/C(O)=C1\C(=O)CNC1=O)=C\c1cccc2ccccc12 | 1 (≈ 3.13 µM) | 1 (≈ 3.13 µM) | 1 (≈ 3.13 µM) | 1 (≈ 3.13 µM) | MIC (Escherichia coli [2]): > 100 µg/mL; MIC (Escherichia coli [3]): 100 µg/mL (≈ 313 µM); MIC (Micrococcus luteus): 12.5 µg/mL (≈ 39.1 µM); MIC (Pseudomonas aeruginosa): 100 µg/mL (≈ 313 µM); MIC (Streptococcus equinus): 6.2 µg/mL (≈ 19.4 µM); MIC (Staphylococcus aureus [5]): 3.1 µg/mL (≈ 9.71 µM); MIC (Staphylococcus aureus [6]): 3.1 µg/mL (≈ 9.71 µM); MIC (Staphylococcus aureus [7]): 3.1 µg/mL (≈ 9.71 µM); MIC (Staphylococcus aureus [8]): 3.1 µg/mL (≈ 9.71 µM); MIC (Streptococcus pyogenes): 12.5 µg/mL (≈ 39.1 µM); MIC [9]: 6.2 µg/mL (≈ 19.4 µM) |
| CC(/C=C/C(=O)C1=C(O)CN(C)C1=O)=C\C1CCc2ccccc2C1 (stereo unspecified) | 125 (≈ 370 µM) | 62 (≈ 184 µM) | 125 (≈ 370 µM) | 125 (≈ 370 µM) |  |
| CC(/C=C/C(O)=C1\C(=O)CNC1=O)=C\c1ccccc1 | 4 (≈ 14.9 µM) | 4 (≈ 14.9 µM) | 4 (≈ 14.9 µM) | 8 (≈ 29.7 µM) | inhibition [4]: 4.5% |
| CN1CC(O)=C(C(=O)/C=C/C=C/c2ccccc2[N+](=O)[O-])C1=O | 62 (≈ 197 µM) | 62 (≈ 197 µM) | 62 (≈ 197 µM) | 62 (≈ 197 µM) |  |
| O=C(/C=C/C(Cl)=C/c1ccccc1)C1=C(O)CNC1=O | 8 (≈ 27.6 µM) | 8 (≈ 27.6 µM) | 4 (≈ 13.8 µM) | 4 (≈ 13.8 µM) | inhibition [4]: 3.2% |
| CC(/C=C/C(O)=C1\C(=O)CN(C)C1=O)=C\C(C)C1CCCCC1 (stereo unspecified) | 8 (≈ 25.2 µM) | 62 (≈ 195 µM) | 2 (≈ 6.3 µM) | 2 (≈ 6.3 µM) |  |

| Compound | MIC (Bacteroides fragilis) [µg/mL] | MIC [1] [µg/mL] | MIC (Clostridioides difficile) [µg/mL] | MIC (Clostridium perfringens) [µg/mL] | also measured |
| --- | --- | --- | --- | --- | --- |
| CCCCCC(/C=C/C(O)=C1\C(=O)CN(C)C1=O)=C\c1ccccc1 | 62 (≈ 183 µM) | 125 (≈ 368 µM) | 31 (≈ 91.3 µM) | 16 (≈ 47.1 µM) | inhibition [4]: 5.6% |
| CC(/C=C/C(=O)C1=C(O)C(C)N(C)C1=O)=C\c1ccc2ccccc2c1 (stereo unspecified) | 62 (≈ 178 µM) | 62 (≈ 178 µM) | 62 (≈ 178 µM) | 31 (≈ 89.2 µM) |  |
| CC(/C=C/C(=O)C1=C(O)CN(C)C1=O)=C\c1ccccn1 | 62 (≈ 218 µM) | 125 (≈ 440 µM) | 8 (≈ 28.1 µM) | 31 (≈ 109 µM) |  |
| CN1CC(O)=C(C(=O)/C=C/C(Br)=C/c2ccccc2)C1=O | 16 (≈ 46 µM) | 16 (≈ 46 µM) | 16 (≈ 46 µM) | 8 (≈ 23 µM) |  |
| CC(/C=C/C(O)=C1\C(=O)CN(C)C1=O)=C\C(C)c1ccccc1 (stereo unspecified) | 8 (≈ 25.7 µM) | 16 (≈ 51.4 µM) | 125 (≈ 401 µM) | 125 (≈ 401 µM) |  |
| CC(/C=C/C(O)=C1\C(=O)C2CCCN2C1=O)=C\c1ccc2ccccc2c1 (stereo unspecified) | 31 (≈ 86.2 µM) | 62 (≈ 172 µM) | 16 (≈ 44.5 µM) | 31 (≈ 86.2 µM) |  |
| CN1CC(=O)\C(=C(O)/C=C/C=C/c2ccc(N(C)C)cc2)C1=O | 125 (≈ 400 µM) | 62 (≈ 198 µM) | 31 (≈ 99.2 µM) | 31 (≈ 99.2 µM) |  |
| COc1ccc(/C=C(C)/C=C/C(O)=C2\C(=O)CN(C)C2=O)c2ccccc12 | 62 (≈ 171 µM) | 125 (≈ 344 µM) | 4 (≈ 11 µM) | 2 (≈ 5.5 µM) |  |
| CC(/C=C/C(=O)C1=C(O)CN(C)C1=O)=C\C1CCCCC1 | 8 (≈ 27.6 µM) | 8 (≈ 27.6 µM) | 4 (≈ 13.8 µM) | 4 (≈ 13.8 µM) |  |
| O=C(/C=C/C=C/c1ccccc1)C1=C(O)CNC1=O | 50 (≈ 196 µM) | 50 (≈ 196 µM) | 25 (≈ 97.9 µM) | 25 (≈ 97.9 µM) |  |
| CCC[C@@H]1C[C@@H](C(=O)N[C@@H]([C@H]2O[C@H](SC)[C@H](O)[C@@H](O)[C@H]2O)[C@H](C)Cl)N(C)C1 [CLINDAMYCIN] | 2 (≈ 4.71 µM) | 8 (≈ 18.8 µM) | 1 (≈ 2.35 µM) | < 0.5 |  |
| CC(/C=C/C(=O)C1=C(O)CN(C)C1=O)=C\c1ccnc2ccccc12 | 16 (≈ 47.9 µM) | 31 (≈ 92.7 µM) | 8 (≈ 23.9 µM) | 8 (≈ 23.9 µM) |  |
| CC(/C=C/C(=O)C1=C(O)CN(C)C1=O)=C\c1ccc(F)c2ccccc12 | 2 (≈ 5.69 µM) | 2 (≈ 5.69 µM) | 31 (≈ 88.2 µM) | 62 (≈ 176 µM) |  |
| CN1CC(O)=C(C(=O)/C=C/C=C/c2ccccc2)C1=O | 62 (≈ 230 µM) | 62 (≈ 230 µM) | 16 (≈ 59.4 µM) | 125 (≈ 464 µM) |  |
| CO[C@H]1/C=C/O[C@@]2(C)Oc3c(C)c(O)c4c(O)c(c(/C=N/N5CCN(C)CC5)c(O)c4c3C2=O)NC(=O)/C(C)=C\C=C\[C@H](C)[C@H](O)[C@@H](C)[C@@H](O)[C@@H](C)[C@H](OC(C)=O)[C@@H]1C |  |  |  |  | inhibition [4]: 57% |
| CC(/C=C/C(=O)C1=C(O)CN(C)C1=O)=C\CC1CCCCC1 | 8 (≈ 26.4 µM) | 31 (≈ 102 µM) | 2 (≈ 6.59 µM) | 2 (≈ 6.59 µM) |  |
| CC(/C=C/C(O)=C1\C(=O)CN(C)C1=O)=C\C(C)C | 31 (≈ 124 µM) | 62 (≈ 249 µM) | 31 (≈ 124 µM) | 31 (≈ 124 µM) |  |
